The text below walks through data of paper PMC8592115 (ACS Medicinal Chemistry Letters, 2021).

For data set [1], the target named is T1, CXCL12 (Homo sapiens, UniProt P48061). Put plainly: 2D NMR chemical shift perturbation titration of 15N-CXCL12. Format: binding. The note with it: for precipitation/aggregation of CXCL12 on addition of compound: NMR titration samples.
A short description of data set [2]: Qualitative solubility of compounds in NMR titration samples. The note with it: samples prepared for NMR titration. Format: physicochemical. The gist of the method:
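Test compound titrated into CXCL12 at increasing concentrations up to 1600 μM, with HSQC spectra recorded at each step. Solubility was scored against a cut-off of ≥1600 μM in these titration samples. Soluble compounds counted as binders if they also shifted at least two of residues I28, V39 and A40 by ≥0.5 ppm.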

Data set [3] deals with T1, CXCL12. Briefly: Calculation of ligand efficiency. The note with it: Table 6; LLE = pKd – cLogP.

“Also recorded” adds a separate entry of the source.

Regarding `O=C(O)c1ccc(Nc2nc(Nc3ccc(C(=O)O)cc3)nc(-c3ccccc3)n2)cc1` [Compound 9m], the “precipitation/aggregation of CXCL12 on addition of compound” value (“precipitation/aggregation of CXCL12” below) at CXCL12 [1] was “caused aggregation and precipitation of the protein”.
Regarding `O=C(O)CSc1nc(SCC(=O)O)nc(-c2ccc(-c3ccccc3)cc2)n1` [Compound 13e], in data set [2], the “solubility, qualitative” value is listed as “insoluble; also recorded: low solubility”.
On to `O=C(O)CSc1nc(SCC(=O)O)nc(-c2ccc(N3CCOCC3)cc2)n1` [Compound 13i], for which the “solubility, qualitative” value in data set [2] was “qualitatively greater solubility”.
`O=C(O)CSc1nc(SCC(=O)O)nc(-c2cnc3ccccc3c2)n1` [Compound 13l]: the “precipitation/aggregation of CXCL12” value on CXCL12 [1] was “precipitated the protein from solution; also recorded: caused CXCL12 to precipitate”.
For `O=C(O)CSc1nc(SCC(=O)O)nc(-c2ccc(Oc3ccccc3)cc2)n1` [Compound 13m], on CXCL12 [1], the “precipitation/aggregation of CXCL12” value is on record as “precipitated the protein from solution; also recorded: caused CXCL12 to precipitate”.
Regarding `O=C(O)CSc1nc(SCC(=O)O)nc(-c2ccoc2)n1` [Compound 13n], the “precipitation/aggregation of CXCL12” value on CXCL12 [1] is on record as “precipitated the protein from solution; also recorded: caused CXCL12 to precipitate”.
As a reminder, the Kd is the free concentration of one partner at which half of the binding sites on the other are occupied at equilibrium, for simple one-to-one binding. For `O=C(O)CSc1nc(SCC(=O)O)nc(C2C3CC4CC(C3)CC2C4)n1` (centres unmarked) [Compound 17, 2,2'-((6-((1r,3r)-Adamantan-2-yl)-1,3,5-triazine-2,4-diyl)bis(sulfanediyl))diacetic acid], the dissociation constant Kd on CXCL12 [1] was above 1600 µM.
On to `O=C(O)CSc1nc(SCC(=O)O)nc(C2=CCCCC2)n1` [Compound 20, 2,2'-((6-(Cyclohex-1-en-1-yl)-1,3,5-triazine-2,4-diyl)bis(sulfanediyl))diacetic acid], for which, on CXCL12 [1], the “precipitation/aggregation of CXCL12” value is “caused the protein to precipitate; also recorded: b 20 caused CXCL12 to precipitate”.
With `O=C(O)CSc1nc(SCC(=O)O)nc(Sc2ccccc2)n1` [Compound 24a, 2,2'-((6-(Phenylthio)-1,3,5-triazine-2,4-diyl)bis(sulfanediyl))diacetic acid], the “solubility, qualitative” value in data set [2] is “not as soluble as some of our other analogues”.
For the compound `O=C(O)CSc1nc(SCC(=O)O)nc(N2CCOCC2)n1` [Compound 24j], on CXCL12 [3], the “LLE (lipophilic ligand efficiency)” value is given as 2.07. The “solubility, qualitative” value in data set [2] is “notably more soluble than its analogues”.
